Columns and labels:
Canis familiaris [1] = species on record: Canis familiaris; assay: Ratio of MAP ED delta20 to that of IUP ED delta5
[2] = biological target: Alpha adrenergic receptor 1A and 1B (Rattus norvegicus) (UniProt P15823+P43140); assay: Selectivity is ratio of pKi (binding affinity) of alpha-1B receptor to that of alpha-1A receptor.; format: protein assay
[3] = biological target: T1, Alpha-1A adrenergic receptor (Rattus norvegicus, UniProt P43140); assay: In vitro binding affinity towards alpha-1A adrenergic receptor of rat submaxillary gland in radioligand binding assay
T1 sequence (P43140 whole entry): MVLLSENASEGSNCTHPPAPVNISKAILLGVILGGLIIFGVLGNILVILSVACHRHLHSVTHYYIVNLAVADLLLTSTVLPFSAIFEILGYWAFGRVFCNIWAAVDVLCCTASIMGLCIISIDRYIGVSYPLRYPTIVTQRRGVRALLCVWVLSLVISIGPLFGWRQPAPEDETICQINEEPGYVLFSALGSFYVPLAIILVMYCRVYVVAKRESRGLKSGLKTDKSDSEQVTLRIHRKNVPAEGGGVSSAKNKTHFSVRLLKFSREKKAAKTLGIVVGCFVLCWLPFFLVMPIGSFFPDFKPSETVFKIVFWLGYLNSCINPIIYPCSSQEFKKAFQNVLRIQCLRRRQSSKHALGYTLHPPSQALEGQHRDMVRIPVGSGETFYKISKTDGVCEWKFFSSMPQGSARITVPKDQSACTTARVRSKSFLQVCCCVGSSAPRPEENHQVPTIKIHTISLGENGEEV
Summary of the method: (§1)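 Radioligand binding at α1 subtypes: α1A from rat submaxillary gland, α1B hamster clone, α1D rat clone. Run essentially per an earlier method.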

[4] = biological target: T2, Alpha-1D adrenergic receptor (Rattus norvegicus, UniProt P23944); assay: In vitro binding affinity towards alpha-1D adrenergic receptor of rat clone in radioligand binding assay
T2 sequence (P23944 whole entry): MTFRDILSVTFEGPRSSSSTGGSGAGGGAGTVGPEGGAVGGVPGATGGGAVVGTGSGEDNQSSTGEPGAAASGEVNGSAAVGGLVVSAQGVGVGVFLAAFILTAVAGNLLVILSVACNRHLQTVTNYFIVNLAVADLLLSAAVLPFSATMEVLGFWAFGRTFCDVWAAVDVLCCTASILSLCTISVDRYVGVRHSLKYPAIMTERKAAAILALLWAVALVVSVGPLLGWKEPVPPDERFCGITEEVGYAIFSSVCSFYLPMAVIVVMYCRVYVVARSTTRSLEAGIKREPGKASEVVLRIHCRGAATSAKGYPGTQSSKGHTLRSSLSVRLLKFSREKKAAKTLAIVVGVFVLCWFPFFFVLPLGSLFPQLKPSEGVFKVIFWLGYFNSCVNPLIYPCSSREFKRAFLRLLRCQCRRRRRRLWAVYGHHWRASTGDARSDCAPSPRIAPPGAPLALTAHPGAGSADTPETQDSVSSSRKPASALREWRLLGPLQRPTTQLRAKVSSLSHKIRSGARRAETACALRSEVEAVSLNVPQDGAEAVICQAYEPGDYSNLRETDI
Summary of the method: as §1

[5] = biological target: T3, Alpha-1A adrenergic receptor (Oryctolagus cuniculus) (UniProt O02824); assay: Efficacy relative to phenylephrine (PE) to constrict tissue containing the alpha-1A adrenergic receptor in rabbit urethra; format: functional, tissue-based
T3 sequence (whole entry): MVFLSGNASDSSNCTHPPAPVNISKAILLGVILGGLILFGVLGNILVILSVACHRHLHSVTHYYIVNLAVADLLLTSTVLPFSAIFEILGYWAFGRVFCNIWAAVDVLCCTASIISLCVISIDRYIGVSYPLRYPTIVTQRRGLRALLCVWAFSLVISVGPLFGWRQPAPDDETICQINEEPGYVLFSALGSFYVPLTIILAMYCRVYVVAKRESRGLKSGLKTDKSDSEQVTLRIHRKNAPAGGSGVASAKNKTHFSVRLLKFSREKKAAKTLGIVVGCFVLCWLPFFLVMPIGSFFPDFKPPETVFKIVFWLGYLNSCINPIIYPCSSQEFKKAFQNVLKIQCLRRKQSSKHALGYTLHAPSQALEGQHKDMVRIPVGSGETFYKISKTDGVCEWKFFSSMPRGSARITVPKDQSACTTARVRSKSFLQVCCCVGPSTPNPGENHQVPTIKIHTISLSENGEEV
Summary of the method: (§2)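 α1-agonist dose–response curves in isolated tissue: rabbit urethra (α1A), rat spleen (α1B), rat aorta (α1D). Agonist potency and efficacy read from the concentration–response curves.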

[6] = biological target: Alpha adrenergic receptor 1A and 1D (Rattus norvegicus) (UniProt P23944+P43140); assay: Selectivity is ratio of pKi (binding affinity) of Alpha-1D to that of alpha1A; format: protein assay
Canis familiaris [7] = assay: Uroselectivity was determined by measuring effective dose required for 20 mmHg increase of mean arterial pressure (MAP) in vivo in dog; format: functional, Canis lupus familiaris, Artery
Summary of the method: (§3)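 Dog model recording intraurethral pressure (IUP) and mean arterial pressure (MAP) simultaneously. Increasing iv doses given, maximal effect of each dose taken. Doses giving a 5 mmHg rise in IUP (ED Δ5) or 20 mmHg rise in MAP (ED Δ20) were calculated, in nmol/kg ± SEM, n ≥ 4 (2 or 3 where footnoted).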

[8] = biological target: T4, Alpha-1B adrenergic receptor (Mesocricetus auratus, UniProt P18841); assay: In vitro binding affinity towards alpha-1B adrenergic receptor of hamster clone in radioligand binding assay; format: single protein
T4 sequence (P18841 whole entry): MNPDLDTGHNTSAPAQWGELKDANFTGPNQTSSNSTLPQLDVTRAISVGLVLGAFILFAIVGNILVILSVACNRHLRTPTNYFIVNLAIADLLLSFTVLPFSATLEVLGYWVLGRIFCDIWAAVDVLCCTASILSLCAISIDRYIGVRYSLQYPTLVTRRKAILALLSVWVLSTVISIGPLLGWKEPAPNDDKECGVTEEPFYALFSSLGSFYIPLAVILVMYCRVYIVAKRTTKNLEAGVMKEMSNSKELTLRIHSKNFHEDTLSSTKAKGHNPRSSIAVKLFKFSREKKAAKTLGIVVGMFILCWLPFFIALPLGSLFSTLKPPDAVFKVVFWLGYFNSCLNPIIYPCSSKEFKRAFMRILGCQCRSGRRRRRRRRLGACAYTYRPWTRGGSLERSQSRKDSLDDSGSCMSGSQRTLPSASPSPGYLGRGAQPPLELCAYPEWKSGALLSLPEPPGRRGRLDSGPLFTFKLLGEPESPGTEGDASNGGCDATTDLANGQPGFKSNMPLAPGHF
Summary of the method: as §1

[9] = biological target: T5, Alpha-1B adrenergic receptor (Rattus norvegicus) (UniProt P15823); assay: Efficacy relative to phenylephrine (PE) constriction of rat spleen containing alpha-1B adrenergic receptor; format: functional, tissue-based
T5 sequence (whole entry): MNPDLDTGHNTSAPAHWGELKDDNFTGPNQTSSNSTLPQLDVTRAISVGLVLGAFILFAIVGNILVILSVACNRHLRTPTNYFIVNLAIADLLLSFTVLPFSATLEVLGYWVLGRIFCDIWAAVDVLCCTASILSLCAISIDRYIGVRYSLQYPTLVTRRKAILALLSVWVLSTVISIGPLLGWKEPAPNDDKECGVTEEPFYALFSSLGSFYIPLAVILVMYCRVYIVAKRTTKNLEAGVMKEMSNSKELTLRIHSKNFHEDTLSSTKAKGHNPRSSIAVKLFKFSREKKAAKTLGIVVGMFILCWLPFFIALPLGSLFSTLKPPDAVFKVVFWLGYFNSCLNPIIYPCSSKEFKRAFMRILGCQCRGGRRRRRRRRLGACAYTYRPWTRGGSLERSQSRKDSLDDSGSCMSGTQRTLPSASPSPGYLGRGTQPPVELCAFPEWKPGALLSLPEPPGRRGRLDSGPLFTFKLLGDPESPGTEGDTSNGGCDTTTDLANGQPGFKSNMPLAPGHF
Summary of the method: as §2

Canis familiaris [10] = assay: Uroselectivity was determined by measuring effective dose required for 5 mmHg increase of intraurethral pressure (IUP) in vivo in dog; format: functional, Canis lupus familiaris
Summary of the method: as §3

[11] = biological target: T6, Alpha-2B adrenergic receptor (Rattus norvegicus, UniProt P19328); assay: In vitro binding affinity towards alpha-2B adrenergic receptor of rat neonatal lung in radioligand binding assay
T6 sequence (P19328 whole entry): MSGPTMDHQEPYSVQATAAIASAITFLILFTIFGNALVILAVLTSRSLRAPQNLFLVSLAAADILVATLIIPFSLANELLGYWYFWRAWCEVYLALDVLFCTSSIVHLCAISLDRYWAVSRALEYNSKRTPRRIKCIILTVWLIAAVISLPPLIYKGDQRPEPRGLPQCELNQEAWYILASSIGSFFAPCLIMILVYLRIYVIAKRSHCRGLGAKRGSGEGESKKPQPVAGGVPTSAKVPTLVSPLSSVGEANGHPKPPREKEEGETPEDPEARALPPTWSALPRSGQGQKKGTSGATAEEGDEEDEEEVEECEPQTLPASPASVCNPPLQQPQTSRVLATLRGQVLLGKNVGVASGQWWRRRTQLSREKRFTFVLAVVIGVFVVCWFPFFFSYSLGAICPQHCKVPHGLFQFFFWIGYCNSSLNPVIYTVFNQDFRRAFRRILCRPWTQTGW

[12] = biological target: T7, Alpha-2A adrenergic receptor (Rattus norvegicus) (UniProt P22909); assay: Efficacy relative to clonidine to constrict tissue containing the alpha-2A adrenergic receptor in rat prostatic vas deferens
T7 sequence (whole entry): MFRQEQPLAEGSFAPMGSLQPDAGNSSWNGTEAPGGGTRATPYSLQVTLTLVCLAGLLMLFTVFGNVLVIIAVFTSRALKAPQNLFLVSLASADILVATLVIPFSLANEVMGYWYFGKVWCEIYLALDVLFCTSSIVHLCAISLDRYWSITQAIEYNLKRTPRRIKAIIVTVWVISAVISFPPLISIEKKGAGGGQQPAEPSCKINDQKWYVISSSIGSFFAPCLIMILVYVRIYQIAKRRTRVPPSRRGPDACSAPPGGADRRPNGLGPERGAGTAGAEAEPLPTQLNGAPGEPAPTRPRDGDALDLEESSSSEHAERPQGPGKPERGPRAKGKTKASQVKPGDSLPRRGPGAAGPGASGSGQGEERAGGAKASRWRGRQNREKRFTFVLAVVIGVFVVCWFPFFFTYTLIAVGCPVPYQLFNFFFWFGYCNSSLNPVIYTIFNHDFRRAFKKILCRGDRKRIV

[13] = biological target: T8, Alpha-2A adrenergic receptor (Homo sapiens, UniProt P08913); assay: In vitro binding affinity towards alpha-2A adrenergic receptor of human clone in radioligand binding assay
T8 sequence (P08913 whole entry): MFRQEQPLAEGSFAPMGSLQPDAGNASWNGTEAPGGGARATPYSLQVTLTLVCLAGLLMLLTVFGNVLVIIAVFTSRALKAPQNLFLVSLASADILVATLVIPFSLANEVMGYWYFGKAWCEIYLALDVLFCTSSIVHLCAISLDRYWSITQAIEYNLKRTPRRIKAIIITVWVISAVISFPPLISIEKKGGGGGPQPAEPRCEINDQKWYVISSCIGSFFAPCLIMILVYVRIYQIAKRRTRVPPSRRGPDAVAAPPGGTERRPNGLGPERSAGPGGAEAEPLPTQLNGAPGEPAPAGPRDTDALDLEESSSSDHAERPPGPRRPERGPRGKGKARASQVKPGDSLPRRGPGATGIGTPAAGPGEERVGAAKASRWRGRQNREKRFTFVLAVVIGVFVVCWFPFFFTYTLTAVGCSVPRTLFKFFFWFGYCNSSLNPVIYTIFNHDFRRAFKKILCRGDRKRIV

[14] = biological target: T3, Alpha-1A adrenergic receptor (Oryctolagus cuniculus); assay: Functional agonism of the compounds to constrict tissue containing the alpha-1A adrenergic receptor in rabbit urethra; format: tissue-based
Summary of the method: as §2

Compound	Ratio (Canis familiaris [1])	Selectivity [2]	Ki [3]	Ki [4]	Efficacy [5]	Selectivity [6]	ED delta20 (Canis familiaris [7])	Ki [8]	Efficacy [9]	ED delta5 (Canis familiaris [10])	Ki [11]	Efficacy [12]	Ki [13]	pD2 [14]
CCS(=O)(=O)Nc1cccc(Cc2c[nH]cn2)c1C	5.6	60	129 nM	1000 nM	69%	8	202 nM/kg	8130 nM	–	–	–	–	–	–
CS(=O)(=O)Nc1cccc2c1OCCC2c1c[nH]cn1 (stereo not drawn)	–	–	–	–	88%	–	163.9 nM/kg	–	17%	–	–	–	–	–
CCS(=O)(=O)Nc1cc(Cl)cc2c1CCCC2c1c[nH]cn1 (stereo not drawn)	2.5	> 217	45.7 nM	–	–	8	47.7 nM/kg	> 10000 nM	–	19.1 nM/kg	–	–	–	–
CCS(=O)(=O)Nc1cccc2c1CCC2c1c[nH]cn1 (stereo not drawn)	–	–	–	–	87%	–	5.6 nM/kg	–	–	4.4 nM/kg	186 nM	26%	–	–
CS(=O)(=O)Nc1cccc2c1CCCC2c1c[nH]cn1 (stereo not drawn)	–	–	–	–	83%	–	102.3 nM/kg	–	–	–	676 nM	62%	105 nM	–
CS(=O)(=O)Nc1cccc2c1CCCC2C1=NCCN1 (stereo not drawn)	1.1	20	457 nM	4270 nM	87%	9	9.2 nM/kg	7410 nM	–	11.9 nM/kg	–	–	–	6.19
CC(=O)Nc1cccc2c1CCCC2c1c[nH]cn1 (stereo not drawn)	–	–	–	–	70%	–	220 nM/kg	–	35%	–	3020 nM	100%	–	–
CS(=O)(=O)Nc1cccc2c1CCC[C@H]2c1c[nH]cn1	–	–	–	–	84%	–	48.7 nM/kg	–	–	–	–	29%	–	–
CS(=O)(=O)Nc1ccc(F)c2c1CCCC2c1c[nH]cn1 (stereo not drawn)	1	> 32	–	–	64%	10	632 nM/kg	> 10000 nM	–	–	–	–	–	5.31
CCS(=O)(=O)Nc1cccc(Cc2c[nH]cn2)c1	–	–	–	275 nM	80%	–	80 nM/kg	891 nM	–	12 nM/kg	977 nM	34%	170 nM	–
CC(c1cccc(NS(C)(=O)=O)c1)c1c[nH]cn1 (stereo not drawn)	3.4	10	–	–	92%	1	234 nM/kg	> 10000 nM	–	–	–	–	–	5.38

— ChEMBL document CHEMBL1148329, “Synthesis and structure-activity studies on N-[5-(1H-imidazol-4-yl)-5,6,7,8-tetrahydro-1-naphthalenyl]methanesulfonamide, an imidazole-containing alpha(1A)-adrenoceptor agonist” (J Med Chem, 2004)
